Source: PubChem (The Scripps Research Institute Molecular Screening Center)
A selection: hits, their analogues and other compounds. The true share with any hit is near 1.8%.
M4 antag = blocks acetylcholine activation of human M4 receptor; CHO-hM4 cells, ACh EC80, Fluo-8 calcium fluorescence; inhibition, % at 3 µM; hit rate 0.73% among 360,000; AID 624125;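 active = inhibition above its plate's cutoff, the mean inhibition of sample wells plus 3 SD, cut at about 27% in these data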
M5 antag = antagonists of human muscarinic M5 receptor (CHRM5); AID 624040; P08912; inhibition, % at 3 µM; CHO-hM5 cells, Fluo-8 calcium fluorescence, ACh EC80; hit rate 0.59% among 360,000;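 active = inhibition above a per-plate cutoff, the mean of that plate's test compounds plus 3 SD, cut at about 27% in these data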
Target sequence (P08912 whole entry, looked up): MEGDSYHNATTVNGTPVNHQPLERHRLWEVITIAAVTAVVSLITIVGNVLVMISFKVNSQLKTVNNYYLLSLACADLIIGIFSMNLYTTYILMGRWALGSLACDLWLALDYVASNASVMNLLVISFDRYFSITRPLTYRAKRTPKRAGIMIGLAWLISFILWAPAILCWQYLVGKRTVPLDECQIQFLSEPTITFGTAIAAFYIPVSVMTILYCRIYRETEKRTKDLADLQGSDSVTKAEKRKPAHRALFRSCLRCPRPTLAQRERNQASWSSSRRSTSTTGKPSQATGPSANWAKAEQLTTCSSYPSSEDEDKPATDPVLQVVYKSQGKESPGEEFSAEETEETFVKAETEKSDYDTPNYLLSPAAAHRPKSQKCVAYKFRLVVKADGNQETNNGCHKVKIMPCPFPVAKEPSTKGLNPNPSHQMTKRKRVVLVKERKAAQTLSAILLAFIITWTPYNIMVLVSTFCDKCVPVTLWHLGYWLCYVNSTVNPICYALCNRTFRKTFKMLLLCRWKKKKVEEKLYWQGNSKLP
M4 PAM = potentiates acetylcholine response at human M4 receptor. P08173. CHO-K1 hM4/Gqi5, Fluo-8 calcium fluorescence, ACh EC20; 0% = ACh EC20, 100% = maximal ACh. activation, % at 3 µM. hit rate 0.4% among 360,000. AID 624126;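 active = activation above its plate's cutoff, the mean activation of sample wells plus 3 SD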
CHRM5 agonist = agonists of human muscarinic M5 receptor (CHRM5); CHO-K1 hM5 cells, Fluo-8 calcium fluorescence; 0% DMSO wells, 100% maximal acetylcholine response; activation, % at 3 µM; hit rate 0.19% among 360,000; AID 624037;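 active = activation above the run's mean over test compounds plus 3 SD, cut at about 23% in these data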;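 note: signal is peak over basal fluorescence ratio across the kinetic read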
CHRM4 agonist = CHRM4 agonism in calcium assay; P08173; CHO-K1 hM4/Gqi5, Fluo-8 calcium fluorescence; vehicle 0%, full acetylcholine response 100%; activation, % at 3 µM; hit rate 0.14% among 360,000; AID 624127;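 active = activation above the run mean over all test wells plus 3 SD, cut at about 32% in these data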;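 note: peak over basal fluorescence ratio per well then scaled between controls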
CHRM5 PAM = positive allosteric modulators of human muscarinic M5 receptor. P08912. CHO-K1 hM5, Fluo-8 calcium, ACh EC20 PAM; 0% = ACh EC20, 100% = ACh EC100. activation, % at 3 µM. hit rate 0.3% among 360,000. AID 624038;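 active = activation above the run cutoff, the mean activation of all test compounds plus 3 SD, cut at about 18% in these data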
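Assay system: CHO-K1 hM5 cells. Also added: acetylcholine at EC20 concentration, added after compound. Dosing: 3 µM, single dose. Times: compound preincubation 140 s before EC20 acetylcholine addition. Signal: Fluo-8 calcium fluorescence. Measure: % activation relative to EC20 and EC100 ACh responses. Repeats: singlicate, one well per test compound.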
Of the large screens only hits and unclear results are named; the others gave an inactive call.

O=C(CSc1nnc(Cc2ccccc2)o1)c1cc(F)ccc1F	CHRM5 PAM 21
CCOc1ccc(NC(=O)Cn2sc3nc(C)cc(C)c3c2=O)cc1	M4 antag 55
COc1cc(C(=O)Nc2ccc3c(c2)N(C(=O)CCN(C)C)c2ccccc2CC3)cc(OC)c1OC	M4 antag 30
COc1ccc(CCN2C(=O)C(Oc3ccccc3C)C2c2ccc3c(c2)OCO3)cc1OC (stereo not given)	M4 antag 29
Cc1nc(Cc2nnc(SC(C)C(=O)Nc3cccc(C#N)c3)o2)cs1 (stereo not given)	none
O=C(Nc1cccc(C(F)(F)F)c1)C1Cc2c(-c3ccc(Cl)cc3)ccnc2O1 (stereo not given)	M4 PAM 17
CN(C(=O)COC(=O)/C=C/c1cccs1)C1CCCCC1	none
COc1ccc(Nc2ncnc3c2cnn3-c2cccc(C)c2)cc1OC	none
O=C(Nc1ccccc1C(=O)O)c1cc(S(=O)(=O)N2CCCCCC2)ccc1Cl	none
CCC(C)Sc1cccc(-c2nc3ccc(C)cn3c2NCc2ccccc2)c1 (stereo not given)	M4 antag 47
CCOC(=O)/C(=C\C=C1/Sc2cc(OCC)c(OCC)cc2N1CC)C(C)=O	CHRM5 agonist 23.9
CC(C)(C)c1ccc(C(=O)N2CCC2(C)C(=O)NCC(F)(F)F)cc1 (stereo not given)	none
Cc1[nH]c2ccccc2c1CCNS(=O)(=O)c1ccc(S(N)(=O)=O)cc1	M4 PAM 16
CCc1nc2c(OCC(=O)C(C)(C)C)cccn2c1N(C=O)CC(=O)N(C)C	none
COc1ccc(NC2=NCC(Cc3ccc(Br)cc3)S2)cc1 (stereo not given)	M4 antag 29
CN(N=Cc1ccccc1)C(=S)Nc1ccccc1	none
CCc1ccc(NC(=O)CSc2nc(=O)n(CCCN(C)C)c3c2CCC3)cc1	M5 antag 30.9
CC1=NNC(=O)/C1=C\c1cn(-c2ccccc2)nc1-c1ccccc1	M4 antag 39, M5 antag 32, CHRM5 agonist 28
CC(C)C[C@H]1CNC(=S)N1CC1CCN(CCCCc2ccccc2)CC1	M4 antag 42
CC(=O)c1cccc(NC(=S)NC(=O)c2ccc(C)cc2)c1	M4 PAM 26
CCOC(=O)c1cn(CC)c2cc(N3CCN(C)CC3)c(F)cc2c1=O	none
CCCCn1c(N)c(N(CCC(C)C)C(=O)C(C)N2C(=O)c3ccccc3C2=O)c(=O)[nH]c1=O (stereo not given)	M4 PAM 22
Cc1ccccc1NC1=NS(=O)(=O)c2ccccc21	none
Cc1ccccc1C(=O)NC1CCN(CC(=O)Nc2c(C)cccc2C)CC1	M4 PAM 29, CHRM5 PAM 32
NC(=O)N1N=C2/C(=C/c3ccccc3)CCCC2C1c1ccccc1 (stereo not given)	none
Cc1ccn2cc(CNS(=O)(=O)c3ccc4ccccc4c3)nc2c1	M4 antag 99.2
CC(C)C(=O)Nc1cccc(-c2nc3ncccc3o2)c1	none
O=c1[nH]c(C2CCN(S(=O)(=O)c3cccc(Cl)c3)CC2)nc2c1nnn2Cc1ccccc1	M4 antag 96
C[C@H](NC(=O)c1cccc([N+](=O)[O-])c1)C(=O)OCC(=O)c1ccccc1Br	none
COc1ccccc1NS(=O)(=O)c1cc(C(=O)N2CCCC2)ccc1F	none
CCN(CC)c1ccc(S(=O)(=O)N2CCCCC2)cc1NC(=O)CSCc1c(C)noc1C	none
O=C(Cc1ccccc1)NCCc1ccc(Cl)cc1Cl	none
O=S(=O)(Nc1cccnc1)c1ccc(Cl)cc1	M4 PAM 20
CCCNC(=O)C(Cc1ccccc1)NC(=O)Cc1ccccc1 (stereo not given)	none
C=CCC(NC(=O)c1ccc(C#N)cc1)C(=O)NCCC (stereo not given)	CHRM5 PAM 18.9
CC(NC(=O)Nc1cccc(Cl)c1)C(c1cccs1)N1CCCC1 (stereo not given)	none
COc1ccc(C(c2nnnn2C(C)(C)C)N2CCN(C/C=C/c3ccccc3)CC2)cc1 (stereo not given)	none
c1ccc2sc(-c3ccncc3)nc2c1	M5 antag 28, CHRM5 PAM 32
Cn1cccc1CC(=O)N/N=C\c1c2ccccc2cc2ccccc12	none
COC(=O)c1ccc(OCCN2CCCCCC2)cc1	none
Cc1ccccc1OCC(=O)NCC(=O)N/N=C/c1ccc(Br)o1	CHRM5 PAM 20
CCCCc1ccc(NC(=O)CSc2nc3ncccc3[nH]2)cc1	M4 antag 32.8
Cc1noc(C)c1CSCC(=O)Nc1nc2ccc(F)cc2s1	none
CC(C)(C)n1nc2c(c1NC(=O)COc1ccc(F)cc1)CS(=O)(=O)C2	none
O=C(O)c1cc(Cl)ccc1-c1ccc(/C=C/c2cc(C(F)(F)F)[nH]c(=O)n2)o1	CHRM5 agonist 42, CHRM4 agonist 39
O=C(Nc1nnc(COc2ccccc2)s1)c1ccco1	M4 PAM 16.2
CN(c1ccccc1)c1ccc(/C=C/[N+](=O)[O-])cc1	M4 antag 36.4, M5 antag 70.6, CHRM5 agonist 44.1
CC(=O)Nc1ccc(C=NN=C2c3ccccc3-c3ccccc32)cc1	M4 PAM 18
CC(=O)Nc1cccc(OC(=O)N2CCOCC2)c1	M4 PAM 27
COc1ccc(-c2csc(N(CCCN3CCOCC3)C(=O)c3ccco3)n2)cc1	M4 antag 36
O=c1ccc2ccc(O)cc2o1	none
CCCCOC(=O)Nc1ccc2c(C)cc(=O)oc2c1	M4 PAM 30
CC1(C)CC(NS(=O)(=O)c2ccc3ccccc3c2)CC(C)(C)N1	CHRM5 PAM 18
CN(C(=O)c1ccc(Oc2ccc([N+](=O)[O-])cc2)cc1)C1CCCCC1	none
CC(C)(C)N(Cc1ccccc1)C(=O)c1ccc(Br)o1	none
O=C1OC(C(=O)Nc2ccccc2)Cc2ccccc21 (stereo not given)	none
O=C(C=Cc1ccccn1)c1ccccc1	CHRM5 PAM 29
O=C1/C(=C\c2ccc(C(F)(F)F)cc2)CSc2sccc21	none
NCC1OC(n2cnc3c(N)ncnc32)CC1O (stereo not given)	none
COc1ccc(CN(C)C(C)C(=O)Nc2ccc(S(=O)(=O)N3CCCCC3)cc2)c(OC)c1 (stereo not given)	M4 antag 26.5
Cc1cc(/C=C2/SC(=S)N(c3ccc([N+](=O)[O-])cc3)C2=O)c(C)n1-c1cccnc1	none
